# ChEMBL document CHEMBL1129338, “Inhibitors of acyl-CoA:cholesterol O-acyltransferase. synthesis and pharmacological activity of (+/-)-2-dodecyl-alpha-phenyl-N-(2,4,6-trimethoxyphenyl)-2H-tetrazole-5- acetamide and structurally related tetrazole amide derivatives” (J Med Chem, 1996)
# Legend:
# [1] = target: T1, Sterol O-acyltransferase 1 (Rattus norvegicus, UniProt O70536); experiment: In vitro inhibitory activity against acyl coenzyme A:cholesterol acyltransferase 1 of liver microsomes isolated from cholesterol-fed rats.
# T1 sequence (O70536 whole entry): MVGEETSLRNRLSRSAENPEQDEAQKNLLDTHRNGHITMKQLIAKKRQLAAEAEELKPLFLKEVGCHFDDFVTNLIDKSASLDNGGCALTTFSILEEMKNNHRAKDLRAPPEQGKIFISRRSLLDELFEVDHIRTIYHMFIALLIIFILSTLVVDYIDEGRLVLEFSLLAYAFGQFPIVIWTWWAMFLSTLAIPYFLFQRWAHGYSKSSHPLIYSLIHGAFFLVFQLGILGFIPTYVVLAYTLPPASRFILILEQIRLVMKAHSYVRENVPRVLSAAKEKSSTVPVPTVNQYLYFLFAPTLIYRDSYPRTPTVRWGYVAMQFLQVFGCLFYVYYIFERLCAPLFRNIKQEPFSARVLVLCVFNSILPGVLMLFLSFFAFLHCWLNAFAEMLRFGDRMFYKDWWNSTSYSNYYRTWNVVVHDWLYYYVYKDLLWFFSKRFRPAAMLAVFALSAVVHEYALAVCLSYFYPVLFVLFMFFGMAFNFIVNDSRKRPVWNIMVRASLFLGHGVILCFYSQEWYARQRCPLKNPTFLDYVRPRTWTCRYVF
# Method in brief: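 ACAT inhibition was measured in hepatic microsomes isolated from cholesterol-fed rats. Each determination was run in triplicate, and IC50 was reported.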
# [2] = target: T2, Sterol O-acyltransferase 1 (Mus musculus) (UniProt Q61263); experiment: In vitro inhibitory activity against acyl coenzyme A:cholesterol acyltransferase 1 in cell culture assay using murine IC-21 macrophages at 0.1 uM
# T2 sequence (whole entry): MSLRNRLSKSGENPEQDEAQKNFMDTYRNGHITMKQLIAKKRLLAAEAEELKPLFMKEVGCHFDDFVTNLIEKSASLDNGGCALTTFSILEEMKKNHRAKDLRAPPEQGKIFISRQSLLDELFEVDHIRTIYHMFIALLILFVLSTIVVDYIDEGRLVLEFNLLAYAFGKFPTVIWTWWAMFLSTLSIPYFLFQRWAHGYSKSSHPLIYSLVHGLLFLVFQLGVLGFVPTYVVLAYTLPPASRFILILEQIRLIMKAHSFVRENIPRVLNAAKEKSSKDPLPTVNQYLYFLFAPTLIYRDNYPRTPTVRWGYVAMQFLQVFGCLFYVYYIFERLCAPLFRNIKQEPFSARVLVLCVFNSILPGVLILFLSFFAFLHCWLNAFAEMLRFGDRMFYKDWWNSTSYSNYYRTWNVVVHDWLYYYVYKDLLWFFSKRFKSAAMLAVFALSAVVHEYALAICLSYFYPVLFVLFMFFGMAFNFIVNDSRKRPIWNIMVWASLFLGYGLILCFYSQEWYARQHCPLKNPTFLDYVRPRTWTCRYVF
# Method in brief: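 IC-21 mouse macrophages were preincubated 16 h in serum-free DMEM with 20 µM albumin and phosphatidylserine/cholesterol vesicles. The vesicles were sonicated in 150 mM NaCl, 5 mM MOPS, 1 mM EDTA, pH 7.4, and filter-sterilized. Medium was then replaced with serum-free DMEM containing the compound in DMSO at 0.1 µM. Percent inhibition was read, with cell protein measured by the Lowry method.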
# [3] = tested on: Rattus norvegicus; experiment: Percent change in total cholesterol (TC) in cholic acid (0.5%)-, cholesterol (1.5%) -, and peanut oil (5.5%)- fed rats at a dose 30 mg/kg.; format: functional
# [4] = tested on: Rattus norvegicus; experiment: In vitro percent decrease in cholesterol activity at 30 mg/kg in acute rat screen; format: functional; conditions: in the assay text read “In vivo” for “In vitro”
# Method in brief: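 Rats received a single gavage dose of 30 mg/kg, suspended in carboxymethylcellulose/Tween-20 in water, followed by one high-fat, high-cholesterol meal. The read-out was inhibition of the overnight rise in plasma total cholesterol, as percent change.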
# [5] = tested on: Rattus norvegicus; experiment: Percent change in High Density Lipoproteins (HDL) in Chronic Cholesterol -Fed rat model at a dose 30 mg/kg; format: functional
# Method in brief: (§1)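 Rats ate a high-fat, high-cholesterol diet for 14 days. During the second week they received the test compound daily by gavage at 30 mg/kg, in a carboxymethylcellulose/Tween-20 aqueous vehicle. Plasma lipids (total cholesterol, HDL-C, non-HDL-C) were read as percent change.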
# [6] = tested on: Rattus norvegicus; experiment: % change in total cholesterol in Chronic Cholesterol-Fed rat model at dose 30 mg/kg; format: functional; method in brief: as §1
# [7] = tested on: Rattus norvegicus; experiment: Percent change in non High Density Lipoproteins (HDL) in Chronic Cholesterol -Fed rat model at a dose 30 mg/kg
# [8] = tested on: Oryctolagus cuniculus; experiment: % change in total cholesterol(TC) versus progression control (PC) with out drug intervention in chronic cholesterol-fed rabbit model at a dose of 25 mg/kg; format: functional
# Method in brief: (§2)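 Male New Zealand rabbits (1-1.5 kg) were meal-fed 50 g/day of chow with 0.5% cholesterol, 3% coconut oil and 3% peanut oil. After 1 week, compound was added to the diet for 2 weeks at 5 or 25 mg/kg. Plasma total cholesterol came from cardiac blood of fasted animals after nitrogen asphyxiation. It was compared with cholesterol-fed progression controls or with T0, the start of drug intervention, when plasma cholesterol was taken 24 h after the drug meal.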
# [9] = tested on: Oryctolagus cuniculus; experiment: Dose response in cholesterol fed rabbit after oral administration; format: functional
# Method in brief: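 Cholesterol-fed rabbit model with oral dosing across a dose series, 8 animals per dose. Plasma cholesterol reduction was averaged at each dose. ED50, the dose lowering plasma total cholesterol 50%, was calculated from these mean responses with the median-effect equation.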
# [10] = tested on: Oryctolagus cuniculus; experiment: Percent change in total cholesterol(TC) versus (T0)- at which drug intervention begins at a dose of 25 mg/kg in the chronic cholesterol-fed rabbit model; format: functional; method in brief: as §2
# [11] = tested on: Oryctolagus cuniculus; experiment: Oral bioactivity expressed as %inhibition after 4 hours of drug administration (dose 25 mg/kg) in rabbit bioassay; format: functional
# Method in brief: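 Plasma was taken before dosing and at 1, 2 and 4 h. Plasma (0.2 mL) was hexane-extracted, dried and redissolved in chloroform/methanol 2:1. It was then tested for ACAT inhibition in the liver microsomal assay alongside spiked standards and a 2.5 µM CI-976 reference.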
# [12] = tested on: Oryctolagus cuniculus; experiment: % change in total cholesterol(TC) versus progression control (PC) with out drug intervention in chronic cholesterol-fed rabbit model at a dose of 5 mg/kg; format: functional; method in brief: as §2
# [13] = tested on: Rattus norvegicus; experiment: Change in total cholesterol in Chronic Cholesterol-Fed rat model at dose 30 mg/kg; format: functional; method in brief: as §1
SMILES,IC50 [1] [nM],inhibition [2] [%],Change [3] [%],other results
CCCCCCCCCCCCn1nnc(C(C)(C)C(=O)Nc2c(OC)cc(OC)cc2OC)n1,33,34,<69,
CCCCCCCCCCCCn1nnc(C(C(=O)Nc2c(OC)cc(OC)cc2OC)c2ccc(-c3ccccc3)cc2)n1 (stereo unspecified),221,10,<43,
CCCCCCCCCCCCn1nnc(C(C(=O)Nc2c(OC)cc(OC)cc2OC)c2ccccn2)n1 (stereo unspecified),59,23,<60,
CCCCCCCCCCCCn1nnc(C(=O)Nc2c(C(C)C)cccc2C(C)C)n1,1060,33,23,
CCCCCCCCCCCCn1nnc(C2(C(=O)Nc3c(OC)cc(OC)cc3OC)CCCC2)n1,63,16,<56,
CCCCCCCCCCCCn1nnc(C(C(=O)Nc2c(OC)ncnc2OC)c2ccccc2)n1 (stereo unspecified),13,39,<56,Decrease [4]: 66%
CCCCCCCCCCCCn1nnc(C(C(=O)NC2CC2)c2ccccc2)n1 (stereo unspecified),244,10,<62,
CCCCCCCCn1nnc(C(C(=O)Nc2c(OC)cc(OC)cc2OC)c2ccccc2)n1 (stereo unspecified),270,13,<39,
CCCCCCCCCCCCn1nnc(CC(=O)Nc2c(C(C)C)cccc2C(C)C)n1,5,91,<64,Change [5]: 82%; Change [6]: <42%; Change [7]: <63%
CCCCCCCCCCCCn1nnc(C(C(=O)Nc2ccccn2)c2ccccc2)n1 (stereo unspecified),480,8,22,
CCCCCCCCCCCCn1nnc(C(F)C(=O)Nc2c(OC)cc(OC)cc2OC)n1 (stereo unspecified),1760,,,
CCCCCCCCCCCCn1nnc(C(C(=O)Nc2ccc3c(C)cc(C)nc3n2)c2ccccc2)n1 (stereo unspecified),1540,49,8,
CCCCCCCCCCCCn1nnc(C(C(=O)Nc2c(C(C)C)cccc2C(C)C)c2ccccc2)n1 (stereo unspecified),,47,<66,Change [8]: <73%; ED50 [9]: 1.2 mg/kg; Change [10]: <43%; inhibition in vivo at 25 mg/kg [11]: 96%; Change [12]: <61%; Change [5]: 27%; Change [13]: <38%; Decrease [4]: 66%; Change [7]: <40%
CCCCCCCCCCCCn1nnc(C(C#N)C(=O)Nc2c(OC)cc(OC)cc2OC)n1 (stereo unspecified),13600,7,<27,
CCCCCCCCCCCCn1nnc(C(C(=O)NC(C)(C)C)c2ccccc2)n1 (stereo unspecified),3350,1,1,
CCCCCCCCCCCCn1nnc(C(C(=O)Nc2c(OC)cc(OC)cc2OC)c2ccc(N(C)C)cc2)n1 (stereo unspecified),659,0,<62,
CCCCCCCCCCCCn1nnc(C(C(=O)Nc2c(OC)cc(OC)cc2OC)c2ccc(F)cc2)n1 (stereo unspecified),36,46,<68,Change [5]: 12%; Change [7]: <53%

SMILES,IC50 [1] [nM],inhibition [2] [%],Change [3] [%],other results
CCCCCCCCCCCCn1nnc(C(C(=O)Nc2ncccc2C)c2ccccc2)n1 (stereo unspecified),85,4,<52,
CCCCCCCCCCCCn1nnc(C(C(=O)Nc2c(OC)cc(OC)cc2OC)c2ccc(OC)cc2)n1 (stereo unspecified),200,61,<57,
CCCCCCCCCCCCn1nnc(C(C(=O)Nc2ccccc2)c2ccccc2)n1 (stereo unspecified),480,46,38,
CCCCCCCCCCCCn1nnc(C(Cc2ccccc2)C(=O)Nc2c(OC)cc(OC)cc2OC)n1 (stereo unspecified),49,77,<73,inhibition in vivo at 25 mg/kg [11]: 0%; Change [5]: 27%; Change [6]: <48%; Change [7]: <50%
CCCCCCCCCCCCn1nnc(CCC(=O)Nc2c(C(C)C)cccc2C(C)C)n1,30,17,<47,
CCCCCCCCCCCCn1nnc(CCC(=O)Nc2c(OC)cc(OC)cc2OC)n1,480,9,,
CCCCCCCCCCCCn1nnc(C(C(=O)Nc2c(C)nn(C)c2C)c2ccccc2)n1 (stereo unspecified),13,66,<62,Change [5]: 28%; Decrease [4]: 66%
CCCCCCCCCCCCc1nnn(CC(=O)Nc2c(C(C)C)cccc2C(C)C)n1,6,95,<68,Change [5]: 165%; Change [6]: <72%; Decrease [4]: 68%; Change [7]: <81%
CCCCCCCCCCCCn1nnc(CC(=O)Nc2c(OC)cc(OC)cc2OC)n1,24,66,<60,
CCCCCCCCCCCCCCCCn1nnc(C(C(=O)Nc2c(OC)cc(OC)cc2OC)c2ccccc2)n1 (stereo unspecified),53,55,<47,Change [5]: 16%; Change [7]: -9%
CCCCCCCCCCCCn1nnc(C(C(=O)Nc2c(C(C)C)cccc2C(C)C)c2ccccn2)n1 (stereo unspecified),26,24,<64,
CCCCCCCCCCCCc1nnn(CC(=O)Nc2c(OC)cc(OC)cc2OC)n1,56,61,<69,Change [5]: 3%; Change [6]: <44%; Decrease [4]: 69%; Change [7]: <46%
CCCCCCCCCCCCn1nnc(C(C(=O)Nc2c(C(C)C)cccc2C(C)C)c2nnn[nH]2)n1 (stereo unspecified),> 5000,8,<37,
CCCCCCCCCCCCn1nnc(C(C(=O)Nc2c(OC)cc(OC)cc2OC)C2CCCCC2)n1 (stereo unspecified),28,8,<61,
CCCCCCCCCCCCn1nnc(C(C#N)C(=O)Nc2c(C(C)C)cccc2C(C)C)n1 (stereo unspecified),> 5000,7,<75,
CCCCCCCCCCCCn1nnc(C(C(=O)Nc2ccc(F)cc2F)c2ccccc2)n1 (stereo unspecified),31,1,<70,
